Source: article PMC2606940 (The Journal of General Physiology, 2009)
Where a chain is given by its changes, count along the chain named. Like-named read-outs stand apart in the source and are kept apart here.

Legend:
[1] = target: T1, CLC-0 E166C mutant (E127/K519) (Torpedo marmorata, UniProt P21564, C212S/E166C); format: cell-based; conditions: for IC50: read-out: Apparent affinity (K1/2)
T1 sequence (P21564 1-805 E166C/C212S): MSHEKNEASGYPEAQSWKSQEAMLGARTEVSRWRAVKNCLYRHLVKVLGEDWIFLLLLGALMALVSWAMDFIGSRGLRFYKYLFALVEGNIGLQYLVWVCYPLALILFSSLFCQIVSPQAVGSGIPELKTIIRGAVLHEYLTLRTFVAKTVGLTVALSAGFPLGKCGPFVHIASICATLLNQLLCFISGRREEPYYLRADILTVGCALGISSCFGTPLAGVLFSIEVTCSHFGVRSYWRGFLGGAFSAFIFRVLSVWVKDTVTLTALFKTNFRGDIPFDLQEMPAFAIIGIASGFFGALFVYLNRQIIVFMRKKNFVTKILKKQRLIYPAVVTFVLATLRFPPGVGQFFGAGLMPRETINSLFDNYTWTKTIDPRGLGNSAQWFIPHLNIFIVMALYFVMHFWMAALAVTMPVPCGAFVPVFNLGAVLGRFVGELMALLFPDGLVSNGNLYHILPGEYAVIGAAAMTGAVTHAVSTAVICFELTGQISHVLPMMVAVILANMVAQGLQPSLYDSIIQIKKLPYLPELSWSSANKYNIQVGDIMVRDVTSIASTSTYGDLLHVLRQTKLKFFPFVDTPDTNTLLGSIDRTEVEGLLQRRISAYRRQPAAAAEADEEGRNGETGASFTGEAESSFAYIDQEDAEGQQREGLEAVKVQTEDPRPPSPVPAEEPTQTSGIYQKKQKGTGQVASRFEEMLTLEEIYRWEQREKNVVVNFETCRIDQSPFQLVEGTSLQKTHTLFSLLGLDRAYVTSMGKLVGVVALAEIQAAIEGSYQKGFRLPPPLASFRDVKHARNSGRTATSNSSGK
Procedure, shortened: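 CLC-0 mutants in the C212S background were transfected into HEK293 cells with lipofectamine and recorded 1–3 d later as excised inside-out patches. Both sides held 130 mM NaCl, 5 mM MgCl2, 10 mM HEPES and 1 mM EGTA, pH 7.4. CPA was perfused continuously onto the cytoplasmic face. Steady-state current over the last 10 ms was normalized to bracketing blocker-free controls and fitted to a Langmuir function for K1/2. Values are mean ± SEM of ~4–6 patches.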

CLC-0 E166Q mutant = target: T2, CLC-0 E166Q mutant (Torpedo marmorata, UniProt P21564, C212S/E166Q); format: cell-based
T2 sequence (P21564 1-805 E166Q/C212S): T1 sequence (P21564 1-805 E166C/C212S) with C166Q
Procedure, shortened: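 HEK293 cells expressed C212S-background CLC-0 mutants and were recorded 1–3 d post-transfection as inside-out patches in symmetrical 130 mM NaCl, 10 mM HEPES, pH 7.4. CPA, fatty acids or alkyl sulfates flowed continuously on the cytoplasmic side. C10–C12 compounds were diluted into bath solution from 10 mM DMSO stocks. Test steps ran from +80 to −160 mV after a +80 mV prepulse. Steady-state current was normalized to the mean of pre- and post-blocker controls, and a Langmuir K1/2 was taken at each voltage from ~4–6 patches.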

[2] = read-out: Apparent affinity (K1/2), −60 mV
[3] = read-out: Apparent affinity (K1/2), −80 mV
[4] = read-out: Apparent affinity (K1/2), −100 mV
[5] = read-out: Apparent affinity (K1/2), −120 mV
[6] = read-out: Apparent affinity (K1/2), −140 mV
[7] = read-out: Apparent affinity (K1/2), −160 mV

## O=C(O)COc1ccc(Cl)cc1 [CPA, p-chlorophenoxy acetate]
[1]; 0.3 mM CPA, −160 mV
  block of current: > 90%
[1]; −40 mV
  IC50: 581 ± 94 µM
[1]; −60 mV
  IC50: 349 ± 15 µM
[1]; −80 mV
  IC50: 186 ± 7 µM
[1]; −100 mV
  IC50: 104 ± 3 µM
[1]; −120 mV
  IC50: 61 ± 2 µM
[1]; −140 mV
  IC50: 38 ± 1 µM
[1]; −160 mV
  IC50: 26 ± 1 µM
  apparent koff: 17.2 s⁻¹
  apparent kon: 630000 M⁻¹ s⁻¹
CLC-0 E166Q mutant; 300 μM CPA, −160 mV
  inhibition of current: < 10%
CLC-0 E166Q mutant; [2]
  IC50: 19700 ± 900 µM
CLC-0 E166Q mutant; [3]
  IC50: 14000 ± 700 µM
CLC-0 E166Q mutant; [4]
  IC50: 9710 ± 480 µM
CLC-0 E166Q mutant; [5]
  IC50: 6840 ± 310 µM
CLC-0 E166Q mutant; [6]
  IC50: 4710 ± 150 µM
CLC-0 E166Q mutant; [7]
  IC50: 3340 ± 80 µM

## CCCCCCCC(=O)O [octanoate]
[1]; −40 mV
  IC50: 88.5 ± 17.1 µM
[1]; −60 mV
  IC50: 43.1 ± 6.4 µM
[1]; −80 mV
  IC50: 20.7 ± 3.4 µM
[1]; −100 mV
  IC50: 10.2 ± 1.8 µM
[1]; −120 mV
  IC50: 5.6 ± 1.1 µM
[1]; −140 mV
  IC50: 3.5 ± 0.8 µM
[1]; −160 mV
  IC50: 2 ± 0.5 µM
CLC-0 E166Q mutant; read-out: Apparent affinity (K1/2), −40 mV
  IC50: 17800 ± 1500 µM
CLC-0 E166Q mutant; [2]
  IC50: 11400 ± 690 µM
CLC-0 E166Q mutant; [3]
  IC50: 6940 ± 360 µM
CLC-0 E166Q mutant; [4]
  IC50: 4210 ± 240 µM
CLC-0 E166Q mutant; [5]
  IC50: 2530 ± 160 µM
CLC-0 E166Q mutant; [6]
  IC50: 1450 ± 100 µM
CLC-0 E166Q mutant; [7]
  IC50: 880 ± 90 µM
CLC-0 E166Q mutant; read-out: K1/2, Fig. 10 D
  IC50: ~1000 µM
